FXIa inh 1536: factor XIa (human) inhibition. P03951. purified FXIa, Boc-Glu-Ala-Arg-AMC fluorogenic substrate. inhibition, % at 5 µM. 0.14% of 220,000 active. AID 798;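 active means inhibition of at least 40%; inactive means inhibition below 40%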;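 further: fluorescence of freed AMC excited at 355 nm; 0% = enzyme without compound and 100% = no enzyme blank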
Target sequence (P03951 19-387 limits assumed): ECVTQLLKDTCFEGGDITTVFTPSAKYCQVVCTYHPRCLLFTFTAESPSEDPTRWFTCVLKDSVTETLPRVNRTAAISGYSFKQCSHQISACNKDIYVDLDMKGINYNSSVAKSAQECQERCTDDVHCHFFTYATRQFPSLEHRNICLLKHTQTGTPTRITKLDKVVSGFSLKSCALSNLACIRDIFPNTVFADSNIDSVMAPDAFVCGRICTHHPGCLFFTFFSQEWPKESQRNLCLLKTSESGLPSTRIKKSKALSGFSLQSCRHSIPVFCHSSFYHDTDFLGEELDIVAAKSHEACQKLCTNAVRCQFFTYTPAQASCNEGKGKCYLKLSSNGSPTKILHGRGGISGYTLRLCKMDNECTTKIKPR
Target sequence (P03951 388-625 limits assumed): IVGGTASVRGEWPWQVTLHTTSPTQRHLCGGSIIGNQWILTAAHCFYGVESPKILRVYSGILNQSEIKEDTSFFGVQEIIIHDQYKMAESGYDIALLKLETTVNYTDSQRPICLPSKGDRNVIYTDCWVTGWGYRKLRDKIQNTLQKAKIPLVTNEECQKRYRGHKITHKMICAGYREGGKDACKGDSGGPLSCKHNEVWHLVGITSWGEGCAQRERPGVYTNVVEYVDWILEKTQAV
m-calpain inh: inhibitors of pig calpain II | purified calpain II, fluorogenic peptide substrate, 30 min | inhibition, % at 16 µM | 0.37% of 220,000 active | AID 1236;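 active means inhibition above about 50%, limit read from the data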
FXIIa inh: inhibitors of human coagulation factor XIIa. P00748. purified FXIIa, Boc-QGR-AMC fluorogenic substrate, 2 h. inhibition, % at 5 µM. 0.3% of 220,000 active; in the data active means inhibition above about 40%;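 further: 0% = enzyme with no compound and 100% = blank without enzyme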
hK5 inh: kallikrein 5 (human) inhibition. recombinant hK5, fluorogenic AMC substrate cleavage. inhibition, % at 5 µM. 0.59% of 210,000 active. AID 873;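 active means inhibition of 40% or more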;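 further: 0% = enzyme controls without compound and 100% = no-enzyme blanks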
Furin inhibitor: human furin inhibition | P09958 | purified furin, fluorogenic substrate cleavage | inhibition, % at 20 µM or 30 µM | 0.061% of 220,000 active; in the data active means inhibition above about 25%
thrombin 1536: thrombin (human) inhibition; P00734; alpha-thrombin, Boc-VPR-AMC fluorogenic substrate cleavage; inhibition, % at 5 µM; 0.26% of 220,000 active;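 active means inhibition at or above 40%; inactive means inhibition below 40%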;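 further: 0% = enzyme with no compound and 100% = wells without enzyme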
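signal = AMC fluorescence, 355/460 nm | material = human alpha-thrombin enzyme | control set = enzyme without compound as high, wells lacking enzyme as low | times = reaction at room temperature | read-out basis = percent inhibition scaled between no-compound controls and no-enzyme blanks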
* marks the source's active call; other numbers are inactive results; . = not tested or not shown. Sampled rows, rich in hits. Any-hit rate of the full collection: about 1.4%.

SMILES | FXIa inh 1536 | m-calpain inh | FXIIa inh | hK5 inh | Furin inhibitor | thrombin 1536
Cc1ccc([N+](=O)[O-])cc1NC(=O)C(C)N1CCCCC1 (centres undefined) | 1 | 17 | 10 | -10 | -18 | 5
O=C(N/N=C/c1ccccc1Cl)c1ccc(F)cc1 | -2 | -42 | 10 | -12 | -22 | -4
Cc1ccc(C(=O)N/C(=C/c2cn(-c3ccccc3)nc2-c2ccccc2)C(=O)O)cc1 | 3 | -9 | 10 | . | -18 | 1
COc1ccc(CNC(=O)c2ccc(C(C)(C)C)cc2)cc1 | 2 | 7 | 12 | 5 | -23 | -1
CC(=O)Nc1c(-c2ccccc2)nc2ncccn12 | 21 | -472 | 22 | -5 | -32 | -2
Cc1cc(/C=C2\SC(=S)N(C)C2=O)c(C)n1-c1cccc(O)c1 | 65* | 9 | 7 | 24 | 4 | 5
O=C1NC(=S)S/C1=C\c1cc2ccccc2nc1N1CCCCC1 | -7 | 56* | 3 | -3 | -2 | 0
O=C(NNC(=O)C(c1ccccc1)c1ccccc1)c1cccs1 | 19 | 26 | 25 | 56* | -9 | 104*
COc1ccc(C(=O)CSc2nc(C(C)(C)C)nc3ccccc23)cc1 | -4 | 53* | 4 | -12 | -6 | 2
Cc1cc(SCC(=O)Nc2ccccc2)nc(C)n1 | 4 | -6 | 12 | 2 | -12 | 7
O=Cc1ccc(-c2cc(Cl)ccc2Cl)[nH]1 | 0 | 42 | 8 | -3 | -6 | 1
CC(C)(C)c1nc(SCC(=O)NCc2ccco2)c2ccccc2n1 | 2 | -20 | 5 | -25 | -19 | 0
O=c1c2ccccc2nc2n1CCC2 | 4 | -10 | 14 | 60* | -30 | -2
Clc1ccc(CSc2ccc(-c3cccnc3)nn2)cc1 | 2 | 28 | 8 | 0 | -5 | -3
O=C(NCc1ccco1)c1cccc(Nc2nc3ccc(Br)cc3[nH]2)c1 | 4 | 82* | 0 | 34 | 9 | 11
COc1ccc(-c2nc(C#N)c(N3CCN(c4ccccc4)CC3)o2)cc1 | 20 | 17 | 19 | -5 | -11 | 1
O=C(NNc1c(Cl)cc(Cl)cc1Cl)c1n[nH]c(=O)c2ccccc12 | 21 | 18 | 74* | 36 | -1 | 28
Cc1noc(C)c1COC(=O)C1CC(O)CN1S(=O)(=O)c1ccc(Cl)cc1 (centres undefined) | 4 | -22 | 22 | -5 | -13 | 3
CCN(CC)c1ccc(C(=O)NNC(=O)CCl)cc1 | 2 | 69* | 8 | 14 | -26 | -1
Cc1ccc(-c2noc(CN(C(=O)CCCCCN3C(=O)c4ccccc4C3=O)C(C)C)n2)cc1 | 13 | 55* | 29 | 17 | -16 | 8
Cc1cc(C)c2[nH]c(=O)c(CN(Cc3nnnn3C3CCCC3)C3CCCCC3)cc2c1 | -2 | -27 | -5 | 42* | -30 | 3
CC1CCN(C(=O)CCNC(=O)Cn2cnc3sc4c(c3c2=O)CCCC4)CC1 | -11 | 8 | 7 | 2 | -5 | -8
CCOc1ccccc1NC(=S)NCc1ccco1 | -2 | 7 | 18 | 45* | -18 | 17
NC(=O)c1ccccc1N/C=C/C(=O)c1cccs1 | 6 | -35 | 13 | -4 | -22 | 5
O=C(OCc1ccccc1)/C(=C/c1cccc2ccccc12)NC(=O)c1ccccc1 | 18 | 30 | 18 | 47* | 2 | 14
SMILES | FXIa inh 1536 | m-calpain inh | FXIIa inh | hK5 inh | Furin inhibitor | thrombin 1536
N#CC1=C(N)NC(SCc2ccc(F)cc2)=C(C#N)C12CCCCC2 | 1 | 66* | 14 | -4 | -14 | 4
Cc1nnc(SCc2cccc(Oc3ccccc3)c2)n1N | 3 | 12 | -1 | 59* | -17 | 26
N#CCc1ccc(NS(=O)(=O)c2ccc(C3CCCCC3)cc2)cc1 | -4 | 29 | 2 | -10 | -11 | -7
Cn1c(NCCc2ccccc2)cc(=O)n(C)c1=O | -2 | 10 | 77* | 3 | -18 | -2
CCn1c(-c2c(Cl)c(C)nn2C)n[nH]c1=S | 0 | 20 | 17 | 55* | -24 | 16
COCCN1Cc2cccc(C(=O)NC3CCCCCC3)c2C1=O | -6 | 23 | 6 | -9 | -25 | -5
O=C(O)c1ccccc1C(=O)Nc1ccc(-c2csc(-c3ccccc3)n2)cc1 | -6 | -43 | 7 | -1 | -22 | -7
O=C(Cn1ncc2c(=O)oc3ccccc3c21)NC1CC1 | -36 | -27 | 13 | -15 | -26 | 6
CCOc1ccc(CC(=O)OCn2nnc3ccccc3c2=O)cc1 | -2 | 66* | 9 | -4 | -6 | -3
CCC(C)NCCOc1cc(C)cc(C)c1C (centres undefined) | 35 | 8 | . | 31 | -10 | 56*
N#Cc1c[nH]n2c(=O)c3c(nc12)CCCC3 | -1 | 8 | -1 | 70* | -12 | 1
O=C(COC(=O)CCN1C(=O)c2cccc([N+](=O)[O-])c2C1=O)NCc1ccccc1 | 38 | 17 | 26 | 42* | -5 | -8
O=C(CSc1nc2ccccc2n1Cc1ccccc1Cl)N/N=C/c1ccccc1C(=O)O | 28 | 30 | 30 | 47* | -7 | 23
Cc1cc2c(cc1C)-c1nnc(-c3ccc4ccccc4n3)n1C(C)(C)C2 | 11 | 17 | 4 | -14 | -18 | 1
CCCCNC(=O)Nc1ccc(C2SCCS2)cc1 | 6 | 19 | 11 | 60* | -7 | 20
O=C1/C(=C/c2cccnc2)CCC/C1=C\c1cccnc1 | 8 | -4 | 6 | -10 | -18 | -5
Cc1ncsc1CCOC(=O)C12CC3CC(CC(C3)C1)C2 | 6 | 67* | 20 | -5 | -18 | 5
CCNC(=O)C1CC(=O)N(Cc2ccc3c(c2)OCO3)C(=Nc2ccc(F)cc2)S1 (centres undefined) | -6 | -10 | -4 | -2 | 32* | -12
CC(C)(C)C(=O)OC/C(N)=N/OC(=O)c1ccc(Cl)cc1 | 7 | -18 | 4 | 4 | -23 | -3
CC(Nc1ccccc1)c1cc(Cl)ccc1O (centres undefined) | 9 | -13 | 16 | -3 | -22 | -3
CCCC(=O)n1nc(-c2cccnc2)nc1NCc1ccccc1 | -2 | -1 | 10 | 2 | -20 | 100*
O=C(O)CCN1C(=O)C2C3c4ccccc4C(c4ccccc43)[C@@H]2C1=O (some centres undefined) | 31 | 14 | 46* | 30 | -9 | 23
Cc1c(C(=O)N2CCN(C)CC2)oc2ccc(S(=O)(=O)N3CCOCC3)cc12 | -2 | -35 | 10 | -21 | -14 | -4
CC1CCCC(NC(=O)CSc2nnnn2C)C1C (centres undefined) | 3 | -50 | 12 | -5 | -7 | 0
CCCCC[C@H](O)/C=C/[C@@H]1[C@@H](CCCCCCC(=O)O)[C@@H](O)C[C@H]1O | 9 | 7 | 8 | -7 | -18 | 0
